Results from ChEMBL document CHEMBL1177719 (J Med Chem, 2010).
pIC50: −log10 of the molar value.

Legend:
[1] = Antioxidant activity assessed as DPPH scavenging activity after 30 mins; assay type: functional
[2] = target: T1, Prostaglandin G/H synthase 2 (Homo sapiens, UniProt P35354); assay: Inhibition of human recombinant COX2 assessed as PGE2 production after 10 mins by ELISA
T1 sequence (P35354 whole entry): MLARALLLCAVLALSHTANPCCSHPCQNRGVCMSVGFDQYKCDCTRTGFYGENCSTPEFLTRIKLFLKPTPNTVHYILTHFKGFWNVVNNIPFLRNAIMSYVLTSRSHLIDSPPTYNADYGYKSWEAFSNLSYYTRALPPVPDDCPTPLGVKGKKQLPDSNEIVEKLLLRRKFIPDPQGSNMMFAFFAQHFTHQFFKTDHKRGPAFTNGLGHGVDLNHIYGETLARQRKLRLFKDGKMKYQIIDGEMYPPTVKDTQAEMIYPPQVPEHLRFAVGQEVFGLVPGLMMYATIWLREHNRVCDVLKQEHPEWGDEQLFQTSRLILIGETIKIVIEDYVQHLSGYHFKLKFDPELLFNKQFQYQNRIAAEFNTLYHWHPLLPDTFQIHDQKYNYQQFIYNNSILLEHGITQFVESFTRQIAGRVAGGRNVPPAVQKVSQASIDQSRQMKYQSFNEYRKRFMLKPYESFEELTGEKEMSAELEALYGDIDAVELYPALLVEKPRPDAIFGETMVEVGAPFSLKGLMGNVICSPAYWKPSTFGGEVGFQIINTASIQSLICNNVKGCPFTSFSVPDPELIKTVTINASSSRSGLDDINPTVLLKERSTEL

[3] = Chemical stability assessed as degradation after 24 hrs by LC/MS/MS analysis; assay type: physicochemical
In short: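 Compound held 24 h at 37 °C in RPMI 1640 culture medium, the medium used for the MCF7 uptake work; remaining amount sampled at 0, 12 and 24 h as % of starting level; three runs.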

HL-60 = assay: Cell cycle arrest in human HL60 cells assessed as accumulation at sub-G1 phase at 34 uM after 24 hrs by flow cytometry; assay type: functional
In short: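 HL-60 cells (2 × 10⁵/well) exposed to samples for 24 h, then stained with NIM-DAPI nuclear isolation medium. Read by flow cytometry under UV excitation; percentage of cells in subG₁ taken from the DNA histogram.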

[4] = Inhibition of TNF-alpha-induced NF-kappaB activity expressed in HEK293 cells after 48 hrs by luciferase reporter gene assay; assay type: cell-based; conditions: HEK293, 48 h
MCF7 = assay: Cellular uptake in human MCF7 cells assessed per millions cells at 50 uM after 24 hrs by LC/MS/MS analysis; assay type: ADME, cell-based; conditions: mcf7, 24 h

SMILES | pIC50 [1] | pIC50 [2] | Stability [3] | Activity (HL-60) [%] | pIC50 [4] | Drug uptake (MCF7)
O=S(=O)([O-])Oc1cc(O)cc(/C=C/c2ccc(O)cc2)c1.[K+] | 3.66 | 5.12 | – | – | – | –
O=S(=O)([O-])Oc1ccc(/C=C/c2cc(O)cc(O)c2)cc1.[K+] | – | 5.05 | Stable | 2.22 | 4.74 | –
O=S(=O)([O-])Oc1cc(/C=C/c2ccc(O)cc2)cc(OS(=O)(=O)[O-])c1.[K+].[K+] | – | – | – | – | – | Active
